Measurements taken from ChEMBL document CHEMBL1142546 (J Med Chem, 2008).
Active and inactive are the calls of the source. No cut-off for these calls is given here.

What was measured:
[1] = Stability in 20 mM HEPES buffer assessed as beta-lactone hydrolysis rate at pH 7.3 at 37 degC
Oryctolagus cuniculus [2] = species: Oryctolagus cuniculus; test: Inhibition of chymotrypsin-like activity of rabbit 20S proteasome assessed as enzyme activity recovery 12 hrs after dialysis
Outline: (§1)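 Rabbit 20S proteasome (1.4 nM final) was incubated 1 h at ambient temperature with compound or DMSO (0.1% final) in 20 mM HEPES pH 7.3, 0.5 mM EDTA, 0.05% Triton X-100, 0.035% SDS (SDS omitted for T-L). Mixtures were dialysed (MWCO 12-14000) against assay buffer at ambient temperature. Samples taken at 0, 1, 2, 5, 24 h (some also 12 h) for site activity, normalised to DMSO controls.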

[3] = Inhibition of caspase-like activity of rabbit 20S proteasome; design: species or system Oryctolagus cuniculus
Outline: (§2)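 Purified rabbit muscle 20S proteasome at 1.4 nM final. T-L used the same buffer without SDS and Boc-LRR-AMC. Serial dilutions were preincubated 5 min at 37 °C. AMC fluorescence ex 390/em 460 nm.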

[4] = Inhibition of chymotrypsin-like activity of rabbit 20S proteasome; design: species or system Oryctolagus cuniculus
Outline: as §2

[5] = Inhibition of trypsin-like activity of rabbit 20S proteasome; design: species or system Oryctolagus cuniculus
Outline: as §2

Oryctolagus cuniculus [6] = species: Oryctolagus cuniculus; test: Inhibition of chymotrypsin-like activity of rabbit 20S proteasome assessed as enzyme activity recovery 24 hrs after dialysis
Outline: as §1

[7] = Inhibition of chymotrypsin-like activity of yeast 20S proteasome; design: species or system Saccharomyces cerevisiae
Outline: (§3)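 Purified yeast 20S proteasome in 75 mM Tris-HCl pH 7.8 with 0.02% SDS. Serial compound dilutions were preincubated 5 min at 37 °C, then substrate was added: Suc-LLVY-AMC at 20 µM final (CT-L), Z-LLE-AMC (C-L), or Bz-VGR-AMC with SDS omitted (T-L). Cleaved AMC read at ex 390/em 460 nm.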

[8] = Inhibition of trypsin-like activity of yeast 20S proteasome; design: species or system Saccharomyces cerevisiae
Outline: as §3

Homo sapiens [9] = species: Homo sapiens; test: Inhibition of chymotrypsin-like activity of human 20S proteasome assessed as enzyme activity recovery 12 hrs after dialysis
[10] = Inhibition of caspase-like activity of yeast 20S proteasome; design: species or system Saccharomyces cerevisiae
Outline: as §3

[11] = Inhibition of caspase-like activity of human 20S proteasome assessed as release of free AMC substrate by fluorimetry based kinetic assay
Homo sapiens [12] = species: Homo sapiens; test: Inhibition of trypsin-like activity of human 20S proteasome assessed as inactivation rate by fluorimetry based kinetic assay
[13] = Inhibition of trypsin-like activity of human 20S proteasome assessed as release of free AMC substrate by fluorimetry based kinetic assay
[14] = Inhibition of chymotrypsin-like activity of human 20S proteasome
Homo sapiens [15] = species: Homo sapiens; test: Inhibition of trypsin-like activity of human 20S proteasome assessed as enzyme activity recovery 12 hrs after dialysis
Homo sapiens [16] = species: Homo sapiens; test: Inhibition of chymotrypsin-like activity of human 20S proteasome assessed as inactivation rate by fluorimetry based kinetic assay
Homo sapiens [17] = species: Homo sapiens; test: Inhibition of caspase-like activity of human 20S proteasome assessed as enzyme activity recovery 12 hrs after dialysis
Oryctolagus cuniculus [18] = species: Oryctolagus cuniculus; test: Inhibition of trypsin-like activity of rabbit 20S proteasome assessed as enzyme activity recovery 24 hrs after dialysis
Outline: as §1

[19] = Inhibition of caspase-like activity of human 20S proteasome
Oryctolagus cuniculus [20] = species: Oryctolagus cuniculus; test: Inhibition of caspase-like activity of rabbit 20S proteasome assessed as enzyme activity recovery 24 hrs after dialysis
Outline: as §1

Homo sapiens [21] = species: Homo sapiens; test: Inhibition of caspase-like activity of human 20S proteasome assessed as inactivation rate by fluorimetry based kinetic assay
[22] = Inhibition of chymotrypsin-like activity of human 20S proteasome assessed as release of free AMC substrate by fluorimetry based kinetic assay
[23] = Inhibition of trypsin-like activity of human 20S proteasome
Oryctolagus cuniculus [24] = species: Oryctolagus cuniculus; test: Inhibition of trypsin-like activity of rabbit 20S proteasome assessed as enzyme activity recovery 12 hrs after dialysis
Outline: as §1

Oryctolagus cuniculus [25] = species: Oryctolagus cuniculus; test: Inhibition of caspase-like activity of rabbit 20S proteasome assessed as enzyme activity recovery 12 hrs after dialysis
Outline: as §1

Row | Structure (SMILES) | half-life [1] [h] | Activity (Oryctolagus cuniculus [2]) | IC50 [3] [nM] | IC50 [4] [nM] | IC50 [5] [nM] | Activity (Oryctolagus cuniculus [6]) | further results
1 | CCC[C@H]1C(=O)N[C@@]2([C@@H](O)[C@@H]3C=CCCC3)C(=O)O[C@@]12C | 2.85 | inactive | 1200 | 24 | 1100 | – | –
2 | C[C@H]1C(=O)N[C@@]2([C@@H](O)[C@@H]3C=CCCC3)C(=O)O[C@@]12C | 1.58 | inactive | 460 | 7.5 | 370 | – | –
3 | CN(C)c1cccc2c(S(=O)(=O)OCC[C@H]3C(=O)N[C@@]4([C@@H](O)[C@@H]5C=CCCC5)C(=O)O[C@@]34C)cccc12 | 2.98 | – | 90 | 3 | 12 | – | –
4 | Cc1ccc(S(=O)(=O)OCC[C@H]2C(=O)N[C@@]3([C@@H](O)[C@@H]4C=CCCC4)C(=O)O[C@@]23C)cc1 | 1.25 | – | 127 | 2.5 | 9.9 | Active | –
5 | C[C@@]12OC(=O)[C@]1([C@@H](O)[C@@H]1C=CCCC1)NC(=O)[C@@H]2CCOS(C)(=O)=O | 0.983 | – | 870 | 4.3 | 65 | Active | –
6 | C[C@@]12OC(=O)[C@]1([C@@H](O)[C@@H]1C=CCCC1)NC(=O)[C@@H]2CCBr [BROMOSALINOSPORAMIDE] | 1.33 | – | 290 | 2.6 | 14 | – | –
7 | C[C@@]12OC(=O)[C@]1([C@@H](O)[C@@H]1C=CCCC1)NC(=O)[C@@H]2CCF [FLUOROSALINOSPORAMIDE] | 1.32 | – | – | 9.2 | – | Active | –
8 | C[C@@]12OC(=O)[C@]1([C@@H](O)[C@@H]1C=CCCC1)NC(=O)[C@@H]2CCI [IODOSALINOSPORAMIDE] | 1.53 | – | 410 | 2.8 | 13 | – | –
9 | C[C@@]12OC(=O)[C@]1([C@@H](O)[C@@H]1C=CCCC1)NC(=O)[C@@H]2CCCl [MARIZOMIB] | 1.28 | – | – | – | – | Active | IC50 [7]: 2 nM; IC50 [8]: 59 nM; Activity (Homo sapiens [9]): Active; IC50 [10]: 2600 nM; Ki [11]: > 1000 nM; Activity (Homo sapiens [12]): 0.003 s⁻¹; Ki [13]: 97 nM; IC50 [14]: 3.5 nM; Activity (Homo sapiens [15]): Active; Activity (Homo sapiens [16]): 0.01 s⁻¹; Activity (Homo sapiens [17]): Active; Activity (Oryctolagus cuniculus [18]): Active; IC50 [19]: 430 nM; Activity (Oryctolagus cuniculus [20]): Active; Activity (Homo sapiens [21]): > 0.02 s⁻¹; Ki [22]: 23 nM; IC50 [23]: 28 nM
10 | CC[C@H]1C(=O)N[C@@]2([C@@H](O)[C@@H]3C=CCCC3)C(=O)O[C@@]12C [SALINOSPORAMIDE B] | 3.17 | inactive | – | – | 610 | – | IC50 [7]: 16 nM; IC50 [8]: 1040 nM; IC50 [10]: > 20000 nM; Activity (Oryctolagus cuniculus [24]): inactive; Activity (Oryctolagus cuniculus [25]): inactive
11 | C[C@@]12OC(=O)[C@@]1([C@@H](O)[C@@H]1C=CCCC1)NC(=O)[C@@H]2CCO [hydroxysalinosporamide A] | 1.42 | inactive | 1200 | 14 | 1200 | – | –
